From ChEMBL document CHEMBL1150285, “Combination of non-natural D-amino acid derivatives and allophenylnorstatine-dimethylthioproline scaffold in HIV protease inhibitors have high efficacy in mutant HIV” (J Med Chem, 2008)

Tests used:
[1] = system: Human immunodeficiency virus 1; test: Antiviral activity against HIV1 3B in human MT4 cells assessed as inhibition of viral-induced cytopathic effect by MTT method; assay type: functional, organism-based; conditions: Human immunodeficiency virus 1, 3B
[2] = Cytotoxicity against human MT4 cells by MTT assay; assay type: cell-based
[3] = Selectivity index, ratio of CC50 for human MT4 cells to EC50 for HIV1 3B; conditions: MT4 cells
[4] = system: Human immunodeficiency virus 1; test: Antiviral activity against wild type HIV1 NL432; assay type: functional, organism-based; conditions: Human immunodeficiency virus 1, NL432
[5] = system: Human immunodeficiency virus 1; test: Antiviral activity against nelfinavir-resistant HIV1 NL432; assay type: functional, organism-based; conditions: Human immunodeficiency virus 1, NL432
[6] = system: Human immunodeficiency virus 1; test: microbe, parasite or virus in culture; assay type: functional, organism-based; conditions: Human immunodeficiency virus 1, NL432
[7] = system: Human immunodeficiency virus 1; test: microbe, parasite or virus in culture; assay type: functional, organism-based; conditions: Human immunodeficiency virus 1, NL432; remark: listed apart in the source
[8] = system: Human immunodeficiency virus 1; test: Antiviral activity against HIV1 3B in presence of 10% fetal calf serum; assay type: functional, organism-based; conditions: Human immunodeficiency virus 1, 3B
[9] = system: Human immunodeficiency virus 1; test: Antiviral activity against HIV1 3B in presence of 10% fetal calf serum and alpha1 acid glycoprotein; assay type: functional, organism-based; conditions: Human immunodeficiency virus 1, 3B
[10] = system: Human immunodeficiency virus 1; test: Ratio of EC50 for nelfinavir-resistant HIV1 NL432 to EC50 for wild-type HIV1 NL432; assay type: functional
Protease = Protease (Human immunodeficiency virus 1, UniProt Q9YQ12); test: Inhibition of HIV1 protease
Procedure, shortened: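 HIV-1 protease (2 µg/mL stock in pH 5.5 acetate buffer) was mixed with test compound (10 nM solution in DMSO) in MES-NaOH buffer, pH 5.5, containing DTT, EDTA and NaCl. The mixture was preincubated 5 min at 37 °C, then started with substrate H-Lys-Ala-Arg-Val-Tyr*Phe(p-NO₂)-Glu-Ala-Nle-NH₂. After 60 min at 37 °C, the reaction was stopped with 1N HCl.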

[11] = target: Protease (Human immunodeficiency virus 1) (UniProt Q9YQ12); conditions: at 1 nM
Protease (Human immunodeficiency virus 1), sequence (Q9YQ12 as listed by the source): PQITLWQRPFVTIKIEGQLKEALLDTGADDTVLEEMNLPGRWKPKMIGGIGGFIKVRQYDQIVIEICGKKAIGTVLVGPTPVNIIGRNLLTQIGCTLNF

Protease, sequence (Q9YQ12 whole entry): as the sequence (Q9YQ12 as listed by the source) above

| SMILES | EC50 [1] [nM] | CC50 [2] [nM] | selectivity ratio [3] | EC50 [4] [nM] | EC50 [5] [nM] | EC50 [6] [nM] | EC50 [7] [nM] | EC50 [8] [nM] | EC50 [9] [nM] | Ratio EC50 [10] | IC50 (Protease) [nM] | inhibition [11] [%] |
| --- | --- | --- | --- | --- | --- | --- | --- | --- | --- | --- | --- | --- |
| Cc1ccccc1CNC(=O)[C@H]1N(C(=O)[C@@H](O)[C@H](Cc2ccccc2)NC(=O)[C@@H](COCc2ccccc2)NS(C)(=O)=O)CSC1(C)C | 20 | 17000 | 850 | 22 | 2.3 | 90 | 92 | 20 | 90 | 0.1 | 0.56 | 59 |
| COc1ccc(CSC[C@@H](NS(C)(=O)=O)C(=O)N[C@@H](Cc2ccccc2)[C@H](O)C(=O)N2CSC(C)(C)[C@H]2C(=O)NCc2ccccc2C)cc1 | 9.3 | 10000 | 1100 | 16 | 0.67 | 20 | 23 | 9.4 | 94 | 0.04 | 0.26 | 77 |
| CC(=O)N[C@H](CS(=O)(=O)c1ccc(Cl)cc1)C(=O)N[C@@H](Cc1ccccc1)[C@H](O)C(=O)N1CSC(C)(C)[C@H]1C(=O)NCc1ccccc1C | 47 | 18000 | 380 | 88 | 9.6 | 44 | 19 | 27 | 1270 | 0.11 | 0.22 | 80 |
| COc1ccc(CSC[C@@H](NC(C)=O)C(=O)N[C@@H](Cc2ccccc2)[C@H](O)C(=O)N2CSC(C)(C)[C@H]2C(=O)NCc2ccccc2C)cc1 | – | – | 1300 | – | – | – | – | – | 89 | 0.14 | 0.18 | 87 |
| CC(=O)N[C@H](CS(=O)(=O)c1ccc2ccccc2c1)C(=O)N[C@@H](Cc1ccccc1)[C@H](O)C(=O)N1CSC(C)(C)[C@H]1C(=O)NCc1ccccc1C | 28 | 16000 | 570 | – | – | – | – | – | – | – | 0.086 | 96 |
| CC(=O)N[C@H](COCc1ccccc1)C(=O)N[C@@H](Cc1ccccc1)[C@H](O)C(=O)N1CSC(C)(C)[C@H]1C(=O)NCc1ccccc1C | 21 | > 30000 | > 1400 | 23 | 6.5 | 77 | 44 | 20 | 278 | 0.28 | 0.39 | 64 |
